Measurements reported in PubChem BioAssay AID651952 (The Scripps Research Institute Molecular Screening Center, 2012).
About 940 (39%) of roughly 2,400 compounds were called active.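 Rule for the calls: active = inhibition above the plate's mean compound inhibition plus 3 SD, computed per plate (cut at about 22% in these data); inactive = the rest.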 Only a sample is shown.

Assay: inhibition of ATP-evoked calcium response in CHO-Ga16 cells, counter-screen for TAAR1 agonist project, cell-based, fluorescence (AID 651952);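 note: 0% = EC80 ATP with DMSO and 100% = DMSO wells without ATP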
Conditions: CHO-Ga16 ATP-induced calcium, Fluo-8 fluorescence; at 3 µM; hits give high values
How it was run: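 replicates = triplicate wells per compound | material = CHO-Gα16 parent cell line without hTAAR1 | incubation = 17–24 h seeding, dye 75 min 37 °C, 30 min RT | measure = percent inhibition from peak-to-pre-ATP-basal fluorescence ratio, scaled between controls | signal = Fluo-8 fluorescence, Ex 470–495 nm, Em 515–575 nm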
For `O=C1NC(=O)N(Cc2ccco2)C(=O)/C1=C\c1ccc(-c2ccc(F)cc2)o1`, the inhibition was 44% (active). With `CCC(=NCCc1ccccc1)c1c(O)n(C2CCCCC2)c(=O)[nH]c1=O` the inhibition was 21.1% (inactive). In the case of `NCC(O)c1ccc(O)cc1` (centres undefined), the inhibition is reported as 3.87% (inactive). For `COc1ccc(Br)cc1CNCCc1cccc(Cl)c1`, the inhibition was 14.7% (inactive). With `CC(Cc1ccccc1)NC=O` (centres undefined) the inhibition was 11.2% (inactive). For `c1ccc(CCNC2CCCCCC2)cc1`, the inhibition was 2.61% (inactive). With `Cc1cccc(N2C(=O)NC(=O)/C(=C\c3cnn(-c4ccccc4)c3)C2=O)c1` the inhibition was 40.6% (active). For `CCCCC(=O)N/N=C/c1c(O)n(CC)c(=S)n(CC)c1=O`, the inhibition was 64.5% (active). For `Clc1ccc2nc3c(c(-c4ccccc4)c2c1)CNCC3`, the inhibition was 0.28% (inactive).
